Assay outcomes as filed in PubChem BioAssay.
A selection: hits, their analogues and other compounds. The true share with any hit is near 1.9%.
LEDGF integ inh – blocks HIV-1 LEDGF/p75-dependent DNA integration; TR-FRET IN-LEDGF/p75 DNA integration, Eu/Cy5; inhibition, % at 3.7 µM; 370,000 tested, 0.64% active;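 active = inhibition above the screen-wide mean plus 3 SD, cut at about 13% in these data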;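 also: signal is the Cy5 over europium emission ratio at 671 and 618 nm; 0% = plate median of compound wells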
UHRF1 MBD2 ctr – human UHRF1 methylated DNA binding inhibitors; Q96T88; inhibition, % at 4.4 µM; UHRF1 binding to methylated oligo, TR-FRET; 370,000 tested, 0.75% active; AID 687016;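 also: UHRF1 SRA domain binding a hemimethylated CpG hairpin DNA probe; 0% = median of test compound wells and 100% = reference inhibitor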
MBD2 inh – inhibitors of human MBD2 binding to methylated oligonucleotide. Q9UBB5. TR-FRET. inhibition, % at 4.4 µM. 370,000 tested, 0.31% active; in the data active = inhibition above about 13%
Target sequence (Q9UBB5 whole entry, looked up): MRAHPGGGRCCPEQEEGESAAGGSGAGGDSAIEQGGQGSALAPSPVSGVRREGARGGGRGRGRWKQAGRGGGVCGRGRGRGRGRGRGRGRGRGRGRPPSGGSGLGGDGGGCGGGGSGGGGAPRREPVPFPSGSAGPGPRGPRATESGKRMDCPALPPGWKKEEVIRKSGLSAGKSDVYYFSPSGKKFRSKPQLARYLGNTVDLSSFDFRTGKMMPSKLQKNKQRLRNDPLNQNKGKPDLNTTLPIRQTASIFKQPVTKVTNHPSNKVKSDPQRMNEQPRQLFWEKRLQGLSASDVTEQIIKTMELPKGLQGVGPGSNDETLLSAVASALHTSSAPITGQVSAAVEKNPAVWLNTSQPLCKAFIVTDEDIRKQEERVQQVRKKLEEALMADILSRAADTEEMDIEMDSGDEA
TDP2 absorb – TDP2 (human) inhibition, absorbance primary screen; recombinant TDP2, T5PNP hydrolysis, p-nitrophenol absorbance 415 nm; inhibition, % at 12.8 µM; 370,000 tested, 0.34% active;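 active = inhibition above the mean of all tested compounds plus 3 SD, set per campaign, cut at about 25% in these data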;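 also: 0% = DMSO with enzyme and 100% = buffer with substrate but no TDP2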
Target sequence (O95551 whole entry, looked up): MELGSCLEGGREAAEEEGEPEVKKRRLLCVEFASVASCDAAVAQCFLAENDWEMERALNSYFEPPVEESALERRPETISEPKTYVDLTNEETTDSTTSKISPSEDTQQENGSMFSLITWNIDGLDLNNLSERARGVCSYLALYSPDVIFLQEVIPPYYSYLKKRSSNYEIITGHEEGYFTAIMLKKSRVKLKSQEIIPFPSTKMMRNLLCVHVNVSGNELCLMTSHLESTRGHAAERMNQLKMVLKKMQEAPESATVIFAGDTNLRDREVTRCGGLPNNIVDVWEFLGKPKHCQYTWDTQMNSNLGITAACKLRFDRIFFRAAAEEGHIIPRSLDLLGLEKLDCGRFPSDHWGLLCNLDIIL
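System – recombinant human TDP2 · Quantity – TDP2 enzyme at 120 nM final · Doses – single concentration, 12.8 µM nominal, with 1% DMSO · Incubation – 2 h at 37 °C · Measured by – epi absorbance of p-nitrophenol freed from T5PNP by hydrolysis · Read-out – % inhibition relative to enzyme-containing and enzyme-free wells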
Rin1 Abl inh – blocks binding of human Rin1 to Abl; P00519+Q13671; TR-FRET Rin1/Abl binding, biochemical; inhibition, % at 7.35 µM; 360,000 tested, 0.4% active; in the data active = inhibition above about 5%, passing the limit was not always enough
UHRF1 DNA bind – counter-screen for MBD2 inhibitors: human UHRF1 methylated DNA binding inhibitors; UHRF1 binding to methylated oligonucleotide, TR-FRET; 1,000 tested, 25% active; shares compounds with MBD2 inh; inhibition, % at 4.4 µM;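 also: UHRF1 SRA domain binding a labeled hemimethylated CpG hairpin DNA; 0% = vehicle only and 100% = reference inhibitor with vehicle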
MBD2 confirm – MBD2-DBD methyl-DNA binding inhibition, TR-FRET confirmation; shares compounds with MBD2 inh; TR-FRET MBD2-DBD binding to methylated oligonucleotide; inhibition, % at 4.4 µM; 1,000 tested, 26% active; AID 720531; in the data active = inhibition above about 14%
TDP2 inh conf – human TDP2 inhibition, confirmation; inhibition, % at 12.8 µM; 1,100 tested, 22% active; shares compounds with TDP2 absorb; AID 743263; recombinant human TDP2, absorbance read-out; in the data active = inhibition above about 25%;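 also: 0% = vehicle with enzyme and 100% = no enzyme buffer only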
IN multimer act – counter-screen for LEDGF/p75 integration inhibitors: HIV-1 integrase multimerization activators. shares compounds with LEDGF integ inh. TR-FRET HIV-1 integrase multimerization, biochemical. activation, % at 7.7 µM. 2,000 tested, 17% active. AID 1053131; in the data active = activation above about 8.9%
TR-FRET interf – optically interferes with TR-FRET readout in LEDGF counter-screen | 2,000 tested, under 10 active | shares compounds with LEDGF integ inh | TR-FRET optical interference counterscreen, HIV-1 IN multimerization | inhibition, % at 7.7 µM;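 active = inhibition above the mean over all tested compounds plus 3 SD, which no compound reached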;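 also: 0% = integrase with antibodies and DMSO and 100% = antibodies without integrase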
IN-LEDGF confirm – confirmation of HIV-1 LEDGF/p75-dependent integration inhibitors | inhibition, % at 3.7 µM | shares compounds with LEDGF integ inh | 2,000 tested, 36% active | TR-FRET LEDGF/p75-dependent HIV-1 integration, biochemical; in the data active = inhibition above about 14%
The depositor's hits bear a star; . = no result given. Rule as the data show it, unless noted: active = inhibition above about 21%; inactive = the rest.

SMILES | LEDGF integ inh | UHRF1 MBD2 ctr | MBD2 inh | TDP2 absorb | Rin1 Abl inh | UHRF1 DNA bind | MBD2 confirm | IN multimer act | TR-FRET interf | IN-LEDGF confirm | others
CC(C)CNC(=O)OCc1cn(Cc2cccc(F)c2F)nn1 | 0.1 | 1.8 | 3.0 | -4.8 | . | . | . | . | . | .
O=[N+]([O-])c1cccc(COc2ccccc2CN2CCCCC2)c1 | 0.7 | -3.6 | -7.5 | 2.4 | -4.1 | . | . | . | . | .
CC1(Cc2ccc(C(F)(F)F)o2)C(=O)Nc2ccc(-c3cccc(C(F)(F)F)c3)cc21 (configuration not stated) | -0.9 | 2.7 | 2.4 | -6.6 | -1.4 | . | . | . | . | .
Cc1ccc(C2C(C#N)=C(N)Oc3n[nH]c(-c4cccs4)c32)cc1 (configuration not stated) | 3.5 | -4.4 | -6.5 | 31.9* | -1.3 | . | . | . | . | . | TDP2 inh conf=10.7
COc1ccc(CN(CCN2CCOCC2)C(=O)c2cccc(F)c2F)cc1OC | -3.4 | 2.0 | 0.4 | 6.0 | . | . | . | . | . | .
COc1ccc(-c2cc(=O)n(CCC#N)[nH]2)cc1 | 42.4* | 16.5 | 17.8* | 91.9* | 5.0 | 1.3 | -0.2 | -0.4 | 1.4 | 0.8 | TDP2 inh conf=8.5
COC(=O)C1CN(Cc2ccc(Cl)cc2)CCS(=O)(=O)N1Cc1cn(Cc2ccc(C)cc2)nn1 (configuration not stated) | 1.3 | 8.3 | -6.6 | -7.0 | . | . | . | . | . | .
COc1ccc(OC)c(N2C(=O)[C@@H]3C(c4ccccc4Cl)=NO[C@@H]3C2=O)c1 | 22.9* | 66.9* | 25.6* | -5.2 | 3.5 | 38.2* | 18.0* | 4.0 | -20.0 | 26.0*
NC1=NC(=O)C(=Cc2ccccc2)S1 | 2.3 | -3.0 | -5.0 | -4.5 | 3.8 | . | . | . | . | .
O=C(OCc1cc(=O)n2c(n1)sc1ccccc12)c1ccc(O)cc1O | 5.3 | 2.5 | 6.4 | 9.6 | 2.9 | . | . | . | . | .
COC(=O)c1ccc(CN2CCC(CO)(Cc3ccccc3Cl)CC2)cc1 | 3.1 | -1.5 | 4.5 | 5.7 | 4.4 | . | . | . | . | .
CC(=O)N(C1=C(Cl)C(=O)c2ccccc2C1=O)C1CCCCC1 | 10.9 | -0.6 | -10.3 | 57.0* | 2.3 | . | . | . | . | . | TDP2 inh conf=46.7*
CCc1cc(=O)oc2cc(C)c(CN3CCCC3)c(O)c12 | 34.6* | 32.4* | 14.6* | -7.1 | -3.5 | 16.1 | 10.9 | 6.0 | -30.4 | 39.7*
COc1ccc(Br)cc1/C=c1\sc2nc(-c3ccco3)nn2c1=O | 24.3* | 71.2* | 23.2* | 13.5 | 0.5 | 21.8* | 12.1 | 2.8 | -13.9 | 15.1*
Cc1ccc(N(Cc2cc3ccc(C)cc3[nH]c2=O)S(C)(=O)=O)c(C)c1 | -10.2 | 0.2 | -0.4 | -6.5 | -4.6 | . | . | . | . | .
Clc1cccc(-c2nc3ccc(Cl)cn3c2Cc2ccccc2)c1 | 8.1 | 0.0 | -7.4 | 0.5 | -1.0 | . | . | . | . | .
CCn1c(SCC(=O)c2ccc(O)c(O)c2)nnc1-c1ccc(C)cc1 | 6.2 | 44.3* | 15.1* | -8.4 | -3.5 | 13.8 | 5.3 | . | . | .
CCOC(=O)C1CCCN(C(=O)c2cc(-c3ccco3)nc3ccccc23)C1 (configuration not stated) | 25.2* | 37.6* | 20.2* | -0.4 | 3.4 | 38.8* | 24.5* | 8.8 | -44.1 | 47.6*
Cc1cc(-c2ccc(C)c(S(=O)(=O)NCc3ccc(OC(C)C)cc3)c2)on1 | -0.2 | -3.6 | 2.7 | 31.6* | -2.2 | . | . | . | . | . | TDP2 inh conf=-0.3
COC(=O)c1sc2nc(-c3ccco3)ccc2c1N | 51.8* | 55.1* | 16.1* | 3.4 | -0.8 | 7.9 | -1.2 | 4.8 | -24.0 | 8.0
CS(=O)(=O)N[C@@H]1C[C@@H]2O[C@H](CO)CC[C@@H]2O[C@@H]1CCc1ccc(/C=C/c2ccccc2)cc1 | 1.0 | 2.9 | 1.1 | 8.7 | . | . | . | . | . | .
CCN(CC)c1ccc(NC(=O)CCS(=O)(=O)c2ccc(Br)cc2)c(C)c1 | 17.1* | 54.1* | 25.4* | -9.6 | -0.4 | 63.2* | 30.0* | 35.3* | -127.9 | 12.2
Oc1cccc(CN2CCOCC2)c1O | 78.2* | 84.6* | 44.6* | 4.7 | 12.6* | 5.7 | 4.6 | 11.1* | -39.7 | 34.7*
CCN(CC)C(=O)CC[C@@H]1CC[C@]2(CCCN(Cc3cccnc3)C2)O1 | -1.5 | -0.8 | 1.2 | 2.4 | . | . | . | . | . | .
CN=C1NC(=O)/C(=C\c2cc(C)n(-c3ccccc3F)c2C)S1 | 6.6 | -2.6 | -8.4 | -8.3 | . | . | . | . | . | .
SMILES | LEDGF integ inh | UHRF1 MBD2 ctr | MBD2 inh | TDP2 absorb | Rin1 Abl inh | UHRF1 DNA bind | MBD2 confirm | IN multimer act | TR-FRET interf | IN-LEDGF confirm | others
CCc1nnc(NC(=O)CN2CCN(Cc3ccccc3Cl)CC2)s1 | 5.0 | 20.2 | 16.9* | 15.5 | -1.0 | 7.9 | 6.0 | . | . | .
C[C@@H](CO)N(CCc1cn(Cc2ccccc2)nn1)S(=O)(=O)c1ccccc1Br | -2.0 | 0.2 | 0.3 | 7.4 | . | . | . | . | . | .
COc1cccc(C(c2c(C)[nH]n(-c3ccccc3)c2=O)c2c(C)[nH]n(-c3ccccc3)c2=O)c1O | 23.2* | 21.0* | 20.8* | 80.0* | 5.7 | -3.8 | -0.1 | 5.5 | -27.4 | 6.7 | TDP2 inh conf=6.0
CC(C)C[C@H](NC1(C(=O)NC2CCCCC2)CCN(C(=O)OC(C)(C)C)CC1)C(=O)NCCc1c[nH]c2ccccc12 | -2.8 | 1.4 | -0.8 | -0.4 | . | . | . | . | . | .
Cn1c(=O)c2ccccc2n(C)c1=O | -4.6 | 7.0 | 1.8 | 1.7 | . | . | . | . | . | .
Nc1ccc2nc(SCC(=O)c3ccccc3)sc2c1 | -1.5 | -6.8 | -2.7 | 11.7 | -5.3 | . | . | . | . | .
CCCCN1Cc2c(nc3cc(-c4ccco4)[nH]n3c2=O)C1=O | 31.5* | 62.9* | 24.8* | -15.5 | -1.8 | 6.9 | 4.3 | 3.8 | -14.0 | 8.3
COc1cccc(-c2cnc(C(O)c3cccc(C)c3C)[nH]2)c1 (configuration not stated) | -0.3 | 1.5 | 6.4 | -12.9 | -0.7 | . | . | . | . | .
CCN(CCCNS(=O)(=O)c1cc(-c2cc(C)no2)ccc1C)Cc1ccccc1 | -1.9 | 5.4 | 1.8 | 47.5* | 0.6 | . | . | . | . | . | TDP2 inh conf=-1.1
Cc1ccc(CNC(=O)CN(C(=O)C2(C)CC(=O)N=C3C=CC=CN32)c2cc(C)ccc2C)cc1 (configuration not stated) | 0.0 | -0.9 | 1.7 | 26.0* | -0.9 | . | . | . | . | . | TDP2 inh conf=5.8
